Measured values from publication PMC11904669 (ACS Omega, 2025).
*1 amine or outer side, *2 acyl side, *3 side chain or, on linkers, in order; H or OH if unused. Where a SMILES comes first, the peptide text is derived from it. Where no end group is shown, it is not given here. Side-chain parts run from the residue outwards. The star is where a group is joined. C20 diacid = O=C(O)CCCCCCCCCCCCCCCCCCC(=O)*; γGlu = O=C(O)[C@H](CCC(=O)[*:2])N[*:1]; PEG2 = NCCOCCOCCC(=O)O

Key:
[1] = test system: FN and COL1α1; assay: Western blot of FN and COL1α1 in TGF-β-induced LX2 cells; format: cell-based, human; settings: 10 μM
[2] = test system: LX2 cells; assay: CCK-8 assay of cell growth; format: cell-based, human; settings: high concentration 64.0 μM
[3] = Serum stability analysis; format: in vitro ADME
How it was run: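 Peptide (5 mM) was incubated in mouse serum at 37 °C for 0, 0.25, 1, 2, 4, 8, 16 and 24 h. Reactions were quenched with ice-cold acetonitrile, vortexed 10 s and left 1 min. Water containing 1% TFA was then added, the mix was centrifuged at 13,000g for 10 min, and the supernatant was collected for analysis.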

[4] = test system: COL1α1; assay: Western blot of COL1α1; format: cell-based, human; settings: TGF-β-treated LX2 cells, 10 μM, 24 h, Western blot (Figure 4)
[5] = test system: α-SMA; assay: Western blot of α-SMA in TGF-β-induced LX2 cells; format: cell-based, human; settings: TGF-β-treated LX2 cells, 10 μM, 24 h, Western blot (Figure 4)
How it was run: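 LX2 human hepatic stellate cells were grown in DMEM with 10% FBS and 1% penicillin-streptomycin at 37 °C, 5% CO2. Cells were induced with TGF-β (10 ng/mL) with or without 10 μM test compound for 24 h. Lysates in RIPA buffer were BCA-quantified, run on SDS-PAGE and transferred to PVDF. Primary antibody was applied overnight at 4 °C, then ECL detection. Densitometry was normalized to GAPDH; n = 3.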

[6] = test system: p-ERK; assay: Western blot of p-Erk/Erk in liver, CCl4-induced liver fibrosis model; format: in vivo, mouse; settings: CCl4 mice, 250 μg/kg i.p. daily for 4 weeks
How it was run: (§1)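 Male C57BL/6J mice with CCl4 fibrosis (20% in corn oil s.c., every 2 days, 8 weeks) received test compound 250 μg/kg i.p. daily over the final 4 weeks. Liver tissue was snap-frozen and stored at −80 °C, then lysed in RIPA buffer and BCA-quantified. Samples went through SDS-PAGE and PVDF transfer, overnight primary antibody at 4 °C, and ECL. Phospho-protein densitometry was normalized to GAPDH; n = 5.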

[7] = test system: p-Smad3; assay: Western blot of p-Smad3/Smad3 in liver, CCl4-induced liver fibrosis model; format: in vivo, mouse; settings: CCl4 mice, 250 μg/kg i.p. daily for 4 weeks
How it was run: as §1

[8] = test system: CCl4-induced liver fibrosis model; assay: Serum ALT, CCl4-induced liver fibrosis model; format: in vivo, mouse; settings: CCl4 mice, 250 μg/kg i.p. daily for 4 weeks
How it was run: (§2)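 CCl4 (20% in corn oil, s.c., every 2 days, 8 weeks) fibrotic male C57BL/6J mice received test compound 250 μg/kg i.p. daily for the last 4 weeks. After the final dose, mice were fasted 9 h and euthanized 8 h later. Blood was drawn retro-orbitally under anesthesia and spun at 1000g for 15 min; serum was stored at −80 °C. ALT or AST was measured by commercial kit; n = 5.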

[9] = test system: CCl4-induced liver fibrosis model; assay: Serum AST, CCl4-induced liver fibrosis model; format: in vivo, mouse; settings: CCl4 mice, 250 μg/kg i.p. daily for 4 weeks
How it was run: as §2

[10] = test system: CCl4-induced liver fibrosis model; assay: Hydroxyproline in liver tissue, CCl4-induced liver fibrosis model; format: in vivo, mouse; settings: CCl4 mice, 250 μg/kg i.p. daily for 4 weeks, n = 5
How it was run: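 Liver fibrosis was induced in male C57BL/6J mice (6–8 wk) by s.c. 20% CCl4 in corn oil (5 mL/kg) every 2 days for 8 weeks, with corn-oil controls. Test compound was given at 250 μg/kg i.p. daily for the final 4 weeks. Livers were snap-frozen in liquid nitrogen, kept at −80 °C, and assayed for hydroxyproline; n = 5.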

[11] = test system: CCl4-induced liver fibrosis model; assay: SOD in liver tissue, CCl4-induced liver fibrosis model; format: in vivo, mouse; settings: CCl4 mice, 250 μg/kg i.p. daily for 4 weeks, n = 5
[12] = test system: CCl4-induced liver fibrosis model; assay: GSH in liver tissue, CCl4-induced liver fibrosis model; format: in vivo, mouse; settings: CCl4 mice, 250 μg/kg i.p. daily for 4 weeks, n = 5
[13] = test system: CCl4-induced liver fibrosis model; assay: Liver histology; format: in vivo, mouse; settings: CCl4 mice, 250 μg/kg i.p. daily for 4 weeks
How it was run: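 CCl4 model: male C57BL/6J mice, s.c. 20% CCl4 in corn oil every 2 days for 8 weeks, test compound 250 μg/kg i.p. daily during the last 4 weeks. Livers were fixed in 10% formaldehyde, deparaffinized and rehydrated. Sections got H&E, Sirius red (10 fields at 20× per liver) and IHC for α-SMA and COL1α1. Positive area was quantified excluding large bile ducts and vessels; n = 5.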

[14] = test system: C57BL/6J mice; assay: General observation of mice during peptide treatment; format: in vivo, mouse; settings: CCl4 mice, 250 μg/kg i.p. daily for 4 weeks
How it was run: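 Male C57BL/6J mice (6–8 wk, 20–24 g) received 20% CCl4 in corn oil s.c. (5 mL/kg) every 2 days for 8 weeks, with corn-oil-injected controls. Test compound was given i.p. at 250 μg/kg daily over the last 4 weeks. Appearance, behavior and food intake were observed, and body weight was monitored (n = 5−7).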

Molecule: CC(C)C[C@@H]1NC(=O)[C@@H]2CCCN2C(=O)[C@H](Cc2ccccc2)NC(=O)CNC(=O)[C@@H]2CCCN2C(=O)[C@H](C)NC(=O)CNC(=O)CNC(=O)[C@H](Cc2ccccc2)NC(=O)[C@H]([C@@H](C)O)NC(=O)[C@H](CO)NC(=O)CNC1=O [S19] (cyclo(APGFPLGSTFGG))
- effect on expression of FN and COL1α1 [1]: diminished the inhibitory impacts

Molecule: TFGGAPGFPLGS [T6-S]
- growth of LX2 cells (CCK-8) [2]: did not affect the growth
- peptide detectable by HPLC after incubation in serum ([3]; mouse serum, 37 °C, 5 mM peptide, RP-HPLC-MS, 1 h): 50%

Molecule: CC(C)C[C@H](NC(=O)[C@@H]1CCCN1C(=O)[C@H](Cc1ccccc1)NC(=O)CNC(=O)[C@@H]1CCCN1C(=O)[C@H](C)NC(=O)[C@H](CCCCNC(=O)CCOCCOCCNC(=O)CCOCCOCCNC(=O)CC[C@H](NC(=O)CCCCCCCCCCCCCCCCCCC(=O)O)C(=O)O)NC(=O)CNC(=O)[C@H](Cc1ccccc1)NC(=O)[C@@H](N)[C@@H](C)O)C(=O)NCC(=O)N[C@@H](CO)C(N)=O [S6-FA] (H-TFGK([PEG2-PEG2-γGlu-C20 diacid])APGFPLGS-NH2)
- expression of COL1α1 [4]: conspicuously decreased
- expression of α-SMA [5]: conspicuously decreased
- phosphorylation of ERK in liver [6]: effectively inhibited
- phosphorylation of Smad3 in liver [7]: effectively inhibited
- ALT serum level [8]: remarkably reduced
- AST serum level [9]: remarkably reduced
- HYP content in liver tissue [10]: significantly decreased
- content of SOD in liver tissue versus CCl4 group [11]: significantly higher
- content of GSH in liver tissue versus CCl4 group [12]: significantly higher
- collagen deposition (Sirius red) ([13]; n = 5): more efficacious outcomes in reducing collagen deposition compared to T6-S
- fibrosis markers α-SMA and COL1α1 (IHC) ([13]; versus control group and T6-S group): notably lower
- appearance, behavior, food intake, body weight [14]: no abnormalities
- half-life at 5 mM ([3]; mouse): ~24 h

Molecule: TFGGAPGFPLGSPLSSVFPR [T6, reference compound]
- growth of LX2 cells (CCK-8) [2]: did not affect the growth

Molecule: TFGKAPGFPLGS [S6]
- appearance, behavior, food intake, body weight [14]: no abnormalities
